Measured values as given in ChEMBL document CHEMBL1124421, “A dihydropyridine carrier system for sustained delivery of 2',3'-dideoxynucleosides to the brain” (J Med Chem, 1989).

How the values were obtained:
Mus musculus [1] = species on record: Mus musculus; assay: Distribution of compound in mice brain was measured after 6 hr; settings: in vivo
Mus musculus [2] = species on record: Mus musculus; assay: Distribution of compound in mice liver was measured after 1 hr; type: ADME, organism-based; settings: in vivo
Summary of the method: (§1)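 Female BDF/1 mice dosed by tail-vein injection at 25 mg/kg in 5% Tween 80 containing 5% ethanol; killed 1, 2, 3, 6 and 24 h later. Liver homogenized in 50% methanol and pyridinium salt quantified by C-18 reverse-phase HPLC (linear gradient 50–70% acetonitrile). Three mice per time point; values in µg/g wet tissue.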

Mus musculus [3] = species on record: Mus musculus; assay: Distribution of compound in mice brain was measured after 2 hr; settings: in vivo
Mus musculus [4] = species on record: Mus musculus; assay: Distribution of compound in mice brain was measured after 3 hr; settings: in vivo
Mus musculus [5] = species on record: Mus musculus; assay: Distribution of compound in mice brain was measured after 24 hr r; settings: in vivo
Mus musculus [6] = species on record: Mus musculus; assay: Distribution of compound in mice liver was measured after 6 hr; type: ADME, organism-based; settings: in vivo; summary of the method: as §1
Mus musculus [7] = species on record: Mus musculus; assay: Distribution of compound in mice liver was measured after 3 hr; type: ADME, organism-based; settings: in vivo; summary of the method: as §1
Mus musculus [8] = species on record: Mus musculus; assay: Distribution of compound in mice brain was measured after 1 hr; settings: in vivo
Mus musculus [9] = species on record: Mus musculus; assay: Distribution of compound in mice liver was measured after 2 hr; type: ADME, organism-based; settings: in vivo; summary of the method: as §1
Mus musculus [10] = species on record: Mus musculus; assay: Distribution of compound in mice liver was measured after 24 hr; b=Undetected; type: ADME, organism-based; settings: in vivo; summary of the method: as §1
Homo sapiens = species on record: Homo sapiens; assay: In vitro oxidation of compound to its pyridinium salt (3) in presence of human plasma; type: ADME
Summary of the method: (§2)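 Dihydropyridine ester at 5 × 10^-5 M kept at 37 °C in a UV cuvette. Media were human plasma diluted 1:1 with 50 mM phosphate buffer pH 7.4, mouse liver homogenate (20 mg/mL) or mouse brain homogenate (40 mg/mL) in the same buffer. Loss of the 360 nm dihydronicotinate absorbance was followed. Rate constant came from the slope of log disappearance.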

[11] = Half-life of compound in presence of mouse brain homogenate; type: ADME; summary of the method: as §2
[12] = Half-life of compound in presence of hydrogen peroxide; type: ADME
Mus musculus [13] = species on record: Mus musculus; assay: In vitro oxidation of compound to its pyridinium salt (3) in presence of mouse brain homogenate; type: ADME; summary of the method: as §2
Mus musculus [14] = species on record: Mus musculus; assay: In vitro oxidation of compound to its pyridinium salt (3) in presence of mouse liver homogenate; type: ADME; summary of the method: as §2
[15] = Half-life of compound in presence of mouse liver homogenate; type: ADME; summary of the method: as §2
[16] = In vitro oxidation of compound to its pyridinium salt (3) in presence of hydrogen peroxide; type: ADME
[17] = Half-life of compound in presence of human plasma; type: ADME; summary of the method: as §2

| Concentration (Mus musculus [1]) | Concentration (Mus musculus [2]) | Concentration (Mus musculus [3]) | Concentration (Mus musculus [4]) | Concentration (Mus musculus [5]) | Concentration (Mus musculus [6]) | Concentration (Mus musculus [7]) | Concentration (Mus musculus [8]) | Concentration (Mus musculus [9]) | Concentration (Mus musculus [10]) | K (Homo sapiens) | half-life [11] | half-life [12] | K (Mus musculus [13]) | K (Mus musculus [14]) | half-life [15] | K [16] | half-life [17] | SMILES |
| --- | --- | --- | --- | --- | --- | --- | --- | --- | --- | --- | --- | --- | --- | --- | --- | --- | --- | --- |
| 5.1 ug (g of wet tissue)-1 | 3.3 ug (g of wet tissue)-1 | 4.9 ug (g of wet tissue)-1 | 5.3 ug (g of wet tissue)-1 | 3 ug (g of wet tissue)-1 | 1.3 ug (g of wet tissue)-1 | 2 ug (g of wet tissue)-1 | 4.7 ug (g of wet tissue)-1 | 2.5 ug (g of wet tissue)-1 | Undetected | – | – | – | – | – | – | – | – | Cc1cn(C2C=CC(COC(=O)c3ccc[n+](C)c3)O2)c(=O)[nH]c1=O.[I-] (stereo not drawn) |
| – | – | – | – | – | – | – | – | – | – | 0.0000354 s⁻¹ | 2.17 h | 0.35 h | 0.0000885 s⁻¹ | 0.000092 s⁻¹ | 2.08 h | 0.00055 s⁻¹ | 5.42 h | Cc1cn(C2C=CC(COC(=O)C3=CN(C)C=CC3)O2)c(=O)[nH]c1=O (stereo not drawn) |
| 2.3 ug (g of wet tissue)-1 | – | 2.5 ug (g of wet tissue)-1 | 2.6 ug (g of wet tissue)-1 | 1.2 ug (g of wet tissue)-1 | – | – | 2.7 ug (g of wet tissue)-1 | – | – | – | – | – | – | – | – | – | – | Cc1cn([C@H]2C=C[C@@H](CO)O2)c(=O)[nH]c1=O [STAVUDINE] |

| SMILES | Concentration (Mus musculus [1]) | Concentration (Mus musculus [2]) | Concentration (Mus musculus [3]) | Concentration (Mus musculus [4]) | Concentration (Mus musculus [5]) | Concentration (Mus musculus [6]) | Concentration (Mus musculus [7]) | Concentration (Mus musculus [8]) | Concentration (Mus musculus [9]) | Concentration (Mus musculus [10]) | K (Homo sapiens) | half-life [11] | half-life [12] | K (Mus musculus [13]) | K (Mus musculus [14]) | half-life [15] | K [16] | half-life [17] |
| --- | --- | --- | --- | --- | --- | --- | --- | --- | --- | --- | --- | --- | --- | --- | --- | --- | --- | --- |
| C[n+]1cccc(C(=O)[O-])c1 [TRIGONELLINE] | 1.9 ug (g of wet tissue)-1 | – | 2.1 ug (g of wet tissue)-1 | 2.4 ug (g of wet tissue)-1 | 0.9 ug (g of wet tissue)-1 | – | – | 2.2 ug (g of wet tissue)-1 | – | – | – | – | – | – | – | – | – | – |
